Paper PMC4241044 (Journal of Clinical Pharmacology, 2014)
Like-named read-outs stand apart in the source and are kept apart here. Marks after values point to notes of the source that are not given here.

How the values were obtained:
[1] = assay type: in vivo, human; details: for AUC(0-inf) / Cmax / Vd/F / Tmax / half-life: human, plasma, oral; for Tmax: median (minimum–maximum); for half-life: t½; for increase in AUC∞ / increase in Cmax: compared with normal renal function; for DNAUC∞ (dose-normalized AUC∞) / DNCmax (dose-normalized Cmax): dose-normalized to 10 mg
[2] = Rivaroxaban urine pharmacokinetics; assay type: in vivo, human; details: arithmetic mean (SD); for CL renal: human, urine and plasma, oral, CLR, renal clearance
Factor Xa activity = Factor Xa activity (Homo sapiens, UniProt P00742); assay: Factor Xa inhibition in plasma; assay type: in vivo
prothrombin time (PT) = assay: Prothrombin time prolongation in plasma; assay type: in vivo, human
Summary of the method: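 Subjects were grouped by mean of two Cockcroft–Gault CLCR estimates: ≥80 (normal), 50–79 (mild) and 30–49 mL/min (moderate). […] PT blood was drawn at −1 h (baseline) and 0.5–48 h post-dose. […] Log-transformed geometric mean ratios with 90% CI; completers only.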

Safety and tolerability = assay type: in vivo, human
Summary of the method: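 Monitoring was continuous and covered bleeding events and other treatment-emergent adverse events, with severity and relation to study drugs. Vital signs, ECG, haematology, clinical chemistry, PT/aPTT and urinalysis were checked, plus regular physical examinations. Subjects were grouped by Cockcroft–Gault CLCR. […] Analysis included all subjects receiving ≥1 study-drug dose.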

[3] = cited from earlier work
[4] = previous study, cited from earlier work
[5] = steady-state erythromycin; previous Phase I drug–drug interaction study; cited from earlier work
[6] = 2.5–10 mg dose range under fasting conditions and 10–20 mg dose range under fed conditions; ref previous Phase I studies; cited from earlier work
[7] = Erythromycin trough plasma concentrations, attainment of steady state; assay type: in vivo, human; details: erythromycin 500 mg tid, visual inspection
Summary of the method: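 Erythromycin 500 mg tid was given for 6 days in treatment periods 2 and 3. Trough plasma was sampled before the morning erythromycin dose on days 2–6 and on the morning of day 7, then stored frozen. Assay was LC/MS/MS after methanol protein precipitation, on a reverse-phase column at 40 °C. Steady state was judged visually from concentration–time plots.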

[8] = Mild RI, rivaroxaban 10 mg + erythromycin 500 mg tid
[9] = Moderate RI, rivaroxaban 10 mg + erythromycin 500 mg tid
[10] = 10 mg, geometric mean, Normal RF, rivaroxaban 10 mg
[11] = 10 mg, rivaroxaban 10 mg, mild renal impairment, arithmetic mean (SD)
[12] = rivaroxaban 5 mg + erythromycin 500 mg tid, mild renal impairment, arithmetic mean (SD)
[13] = rivaroxaban 5 mg + erythromycin 500 mg tid, moderate renal impairment, arithmetic mean (SD)
[14] = rivaroxaban 10 mg + erythromycin 500 mg tid, normal renal function, arithmetic mean (SD)
[15] = rivaroxaban 10 mg + erythromycin 500 mg tid, moderate renal impairment, arithmetic mean (SD)
[16] = rivaroxaban 5 mg + erythromycin 500 mg tid, mild renal impairment
[17] = rivaroxaban 10 mg + erythromycin 500 mg tid, moderate renal impairment
[18] = mild renal impairment, rivaroxaban 10 mg with steady-state erythromycin, rivaroxaban 10 mg alone
[19] = mild renal impairment, rivaroxaban 10 mg
[20] = moderate renal impairment, rivaroxaban 10 mg with steady-state erythromycin, rivaroxaban 10 mg alone
[21] = moderate renal impairment, rivaroxaban 10 mg
[22] = rivaroxaban 5 mg + erythromycin 500 mg tid, moderate renal impairment
[23] = rivaroxaban 10 mg + erythromycin 500 mg tid, mild renal impairment
[24] = rivaroxaban 10 mg + erythromycin 500 mg tid, normal renal function
[25] = mild renal impairment vs normal renal function, rivaroxaban 10 mg
[26] = moderate renal impairment vs normal renal function, rivaroxaban 10 mg
[27] = normal renal function, rivaroxaban 10 mg + erythromycin vs rivaroxaban alone

Factor Xa activity, sequence (P00742 235-488 limits assumed): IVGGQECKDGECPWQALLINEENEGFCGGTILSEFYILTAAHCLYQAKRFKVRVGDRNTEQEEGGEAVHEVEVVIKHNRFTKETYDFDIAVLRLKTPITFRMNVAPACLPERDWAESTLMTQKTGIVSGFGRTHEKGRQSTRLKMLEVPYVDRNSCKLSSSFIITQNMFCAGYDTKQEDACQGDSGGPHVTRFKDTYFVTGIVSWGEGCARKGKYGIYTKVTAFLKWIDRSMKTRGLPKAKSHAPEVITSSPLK
Factor Xa activity, sequence (P00742 41-179 partner limits assumed): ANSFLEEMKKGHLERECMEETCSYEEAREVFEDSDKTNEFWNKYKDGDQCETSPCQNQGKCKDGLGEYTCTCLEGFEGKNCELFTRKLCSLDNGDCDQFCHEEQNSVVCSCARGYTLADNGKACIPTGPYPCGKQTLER

O=C(NC[C@H]1CN(c2ccc(N3CCOCC3=O)cc2)C(=O)O1)c1ccc(Cl)s1 [Rivaroxaban, rivaroxaban]
AUC∞, geometric mean [1, 8]: 3,078.7 ng · h/mL | Cmax, geometric mean [1, 8]: 277.2 ng/mL | Cmax, geometric mean [1, 9]: 292.42 ng/mL | AUC∞, geometric mean ([1]; Moderate RI, rivaroxaban 10 mg + erythromycin 500 mg tid, n = 7): 3,475.5 ^a ng · h/mL | Cmax, geometric mean ([1]; Normal RF, rivaroxaban 10 mg): 178.17 ng/mL | AUC(0-inf) ([1]; 10 mg, geometric mean, Mild RI, rivaroxaban 10 mg): 2000 ng·h/mL | AUC(0-inf) ([1]; 10 mg, geometric mean, Moderate RI, rivaroxaban 10 mg): 2040 ng·h/mL | AUC(0-inf) [1, 10]: 1750 ng·h/mL | AUC(0-inf) [1, 11]: 2020 ng·h/mL | Cmax [1, 10]: 178 ng/mL | Vd/F [1, 11]: 77.3 L | Tmax ([1]; 10 mg, rivaroxaban 10 mg, mild renal impairment): 3 h | Tmax ([1]; 10 mg, rivaroxaban 10 mg, moderate renal impairment): 3 h | half-life [1, 11]: 9.9 h | AUC(0-inf) [1, 12]: 1970 ng·h/mL | AUC(0-inf) [1, 13]: 1980 ng·h/mL | AUC(0-inf) [1, 14]: 2470 ng·h/mL | Cmax [1, 15]: 323 ng/mL | Cmax [1, 14]: 256 ng/mL | Vd/F [1, 12]: 37.5 L | Vd/F ([1]; rivaroxaban 10 mg + erythromycin 500 mg tid, mild renal impairment, arithmetic mean (SD)): 46 L | Vd/F [1, 15]: 40.9 L | Vd/F [1, 14]: 44.2 L | Tmax [1, 16]: 3 h | Tmax [1, 17]: 3 h | half-life [1, 13]: 10 h | increase in AUC∞ [1, 18]: approximately 76% | increase in Cmax [1, 18]: ~56% | increase in AUC∞ [1, 19]: approximately 15% | increase in Cmax [1, 19]: ~23% | increase in AUC∞ [1, 20]: ~99% | increase in Cmax [1, 20]: ~64% | increase in AUC∞ [1, 21]: approximately 17% | increase in Cmax [1, 21]: ~36% | DNAUC∞ (dose-normalized AUC∞) [1, 12]: 3,935 (1,671) ng · h/mL | DNCmax (dose-normalized Cmax) [1, 12]: 358 (109) ng/mL | DNAUC∞ (dose-normalized AUC∞) [1, 13]: 3,961 (1,020) ng · h/mL | DNCmax (dose-normalized Cmax) [1, 13]: 329 (104) ng/mL | CL renal [2, 16]: 15.9 mL/min | CL renal [2, 22]: 9.25 mL/min | CL renal [2, 23]: 19.2 mL/min | CL renal [2, 17]: 13.3 mL/min | CL renal [2, 24]: 34.3 mL/min | Ae, cumulative amount excreted into the urine over 48 hours [2, 16]: 1.56 (0.692) mg | Ae, cumulative amount excreted into the urine over 48 hours [2, 22]: 1.04 (0.531) mg | Ae, cumulative amount excreted into the urine over 48 hours [2, 23]: 3.29 (0.893) mg | Ae, cumulative amount excreted into the urine over 48 hours [2, 17]: 2.74 (1.10) mg | Ae, cumulative amount excreted into the urine over 48 hours [2, 24]: 4.80 (0.851) mg | Ae, cumulative amount excreted into the urine over 48 hours ([2]; rivaroxaban 10 mg, mild renal impairment): 2.49 (0.697) ^a mg | Ae, cumulative amount excreted into the urine over 48 hours ([2]; rivaroxaban 10 mg, moderate renal impairment): 1.30 (0.654) mg | Ae, cumulative amount excreted into the urine over 48 hours ([2]; rivaroxaban 10 mg, normal renal function): 3.51 (0.773) mg | Factor Xa inhibition AUC0–48h, geometric mean (Factor Xa activity; [9]): 842.3 | Factor Xa inhibition Emax, geometric mean (Factor Xa activity; [9]): 53.61 | Factor Xa inhibition AUC0–48h, geometric mean (Factor Xa activity; Normal RF, rivaroxaban 10 mg): 593.43 | Factor Xa inhibition Emax, geometric mean (Factor Xa activity; Normal RF, rivaroxaban 10 mg): 39.38 | increase in Factor Xa inhibition AUC0–48h (Factor Xa activity; [25]): approximately 16% | increase in Factor Xa inhibition Emax (Factor Xa activity; [25]): ~17% | increase in Factor Xa inhibition AUC0–48h (Factor Xa activity; [26]): approximately 3% | increase in Factor Xa inhibition Emax (Factor Xa activity; [26]): ~17% | Factor Xa inhibition AUC0–48h lower by (Factor Xa activity; [27]): approximately 8% | increase in Factor Xa inhibition Emax (Factor Xa activity; [27]): approximately 18% | Prothrombin time AUC0–48h, geometric mean (prothrombin time (PT); [8]): 118.7 | Prothrombin time Emax, geometric mean (prothrombin time (PT); [8]): 9.85 | Prothrombin time AUC0–48h, geometric mean (prothrombin time (PT); [9]): 115.1 | Prothrombin time Emax, geometric mean (prothrombin time (PT); [9]): 10.02 | Prothrombin time AUC0–48h, geometric mean (prothrombin time (PT); Normal RF, rivaroxaban 10 mg): 67.82 | Prothrombin time Emax, geometric mean (prothrombin time (PT); Normal RF, rivaroxaban 10 mg): 8.24 | increase in PT Emax (prothrombin time (PT); [25]): ~5% | change in PT AUC0–48h (prothrombin time (PT); [26]): did not seem to change significantly | change in PT Emax (prothrombin time (PT); [26]): did not seem to change significantly | increase in PT AUC0–48h (prothrombin time (PT); [27]): approximately 22% | increase in PT Emax (prothrombin time (PT); [27]): ~10% | subjects reporting bleeding events (Safety and tolerability; 1 NRF, 3 moderate RI, all mild in intensity, of 29 enrolled): Four | tolerability (Safety and tolerability; single dose 5 mg or 10 mg, regardless of renal function and erythromycin co-administration): well tolerated | dose metabolized via CYP2J2 [3]: 14% | dose metabolized via CYP3A4/3A5 [3]: approximately 18% | dose metabolized via CYP-independent hydrolysis [3]: 14% | drug excreted unchanged by the kidneys [3]: approximately 36% | fraction of the absorbed dose hepatically metabolized ([3]; via CYP3A4/3A5, CYP2J2 and CYP-independent mechanisms): approximately two-thirds | fraction of the absorbed dose eliminated as unchanged drug in the urine ([3]; via P-gp-mediated and ABCG2-mediated secretion): third | increase in AUC∞ ([4]; mild renal impairment vs normal renal function): approximately 44% | increase in AUC∞ ([4]; moderate renal impairment vs normal renal function): ~52% | increase in AUC∞ [5]: approximately 34% | increase in Cmax [5]: approximately 34% | dose proportionality (based on AUC) [6]: dose-proportional

CC[C@H]1OC(=O)[C@H](C)[C@@H](O[C@H]2C[C@@](C)(OC)[C@@H](O)[C@H](C)O2)[C@H](C)[C@@H](O[C@@H]2O[C@H](C)C[C@H](N(C)C)[C@H]2O)[C@](C)(O)C[C@@H](C)C(=O)[C@H](C)[C@@H](O)[C@]1(C)O [erythromycin]
attainment of steady-state plasma concentrations [7]: obtained by the morning of day 5
